High-throughput results as filed in PubChem.
Sampled rows, rich in hits. Any-hit rate of the full collection: about 4.8%.
PAFAH2 inh: inhibitors of human PAFAH2; Q99487; recombinant PAFAH2, FP-rhodamine activity probe, fluorescence polarization; inhibition, % at 3.39 µM; AID 492956; hit rate 0.99% among 340,000;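 active = inhibition above the mean over all tested compounds plus 3 SD, cut at about 30% in these data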;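 note: inhibitors block probe labeling of enzyme so polarization drops; 0% = enzyme with DMSO and 100% = wells lacking PAFAH2 protein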
PAFAH1B3 inh: blocks human PAF acetylhydrolase 1B catalytic subunit 3; Q15102; recombinant PAFAH1B3, FP-rhodamine probe, fluorescence polarization; inhibition, % at 3.39 µM; hit rate 0.28% among 340,000; AID 492972;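 active = inhibition above the screen-wide average of all tested compounds plus 3 SD, cut at about 25% in these data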;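 note: 0% = enzyme with DMSO only and 100% = wells lacking PAFAH1B3 protein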
Target sequence (Q15102 whole entry, looked up): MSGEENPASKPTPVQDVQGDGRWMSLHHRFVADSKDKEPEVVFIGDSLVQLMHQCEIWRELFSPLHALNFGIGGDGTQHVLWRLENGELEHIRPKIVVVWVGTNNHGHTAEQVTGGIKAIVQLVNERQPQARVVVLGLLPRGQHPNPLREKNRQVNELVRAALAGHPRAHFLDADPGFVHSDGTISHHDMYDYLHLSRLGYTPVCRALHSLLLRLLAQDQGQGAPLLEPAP
pPAFAH inh: pPAFAH (human) enzyme inhibition | recombinant pPAFAH, FP-rhodamine probe fluorescence polarization | hit rate 1.5% among 330,000 | Q13093 | inhibition, % at 3.39 µM | AID 463082;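 active = inhibition above the mean inhibition across the screen plus 3 SD, cut at about 25% in these data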;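 note: inhibitors block binding of the rhodamine activity-based probe so polarization drops; 0% = enzyme with DMSO and 100% = wells lacking pPAFAH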
NR3A LBD binder: NR3A (human) ligand-binding domain modulation | NR3A LBD differential scanning fluorimetry, Tm shift; 0% = protein alone, 100% = glycine-bound protein | Tm shift relative to glycine control, % at 25 µM | hit rate 2.5% among 340,000 | AID 1259313;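 active = melting temperature shift of at least 10% of the positive control shift, at one fixed dose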
PAFAH1B2 FP inh: blocks human PAF acetylhydrolase 1b catalytic subunit 2. recombinant PAFAH1B2, FP-rhodamine activity probe, fluorescence polarization. hit rate 1.2% among 340,000. inhibition, % at 3.39 µM. P68402;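 active = inhibition above the mean of all tested compounds plus 3 SD, cut at about 24% in these data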;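 note: 0% = enzyme with DMSO and 100% = wells lacking PAFAH1B2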
UCH37 inh: blocks the human deubiquitinase UCH37. Q9Y5K5. purified proteasome/UCH37, Ub-AMC cleavage fluorescence. inhibition, % (test concentration not listed). hit rate 0.33% among 330,000;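 active = mean inhibition over replicate wells above about 20%, limit read from the data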;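 note: 0% = compound-free wells with enzyme and 100% = wells lacking proteasome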
Target sequence (Q9Y5K5 whole entry, looked up): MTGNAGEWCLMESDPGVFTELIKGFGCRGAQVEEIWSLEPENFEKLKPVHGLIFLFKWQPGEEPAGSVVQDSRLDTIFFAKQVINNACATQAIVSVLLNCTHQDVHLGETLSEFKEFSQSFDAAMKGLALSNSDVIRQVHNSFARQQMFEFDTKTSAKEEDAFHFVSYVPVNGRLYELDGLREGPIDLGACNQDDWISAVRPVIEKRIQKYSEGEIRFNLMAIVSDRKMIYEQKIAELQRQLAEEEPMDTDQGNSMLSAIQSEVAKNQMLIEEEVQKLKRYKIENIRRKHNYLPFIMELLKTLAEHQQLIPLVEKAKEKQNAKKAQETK
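Material: Human UCH37 enzyme supplied as purified proteasome complex | Schedule: 30 min preincubation with enzyme, 25 min cleavage at room temperature | Detection: AMC fluorescence 355/460 nm | Measure: % inhibition of Ub-AMC cleavage fluorescence | Controls: Wells without proteasome as full block, compound-free enzyme plus substrate as uninhibited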
PAFAH2 FP conf: confirmation of human PAFAH2 inhibitors | hit rate 65% among 2,300 | inhibition, % at 3.39 µM | AID 493030 | recombinant PAFAH2, FP-rhodamine activity probe, fluorescence polarization | shares compounds with PAFAH2 inh;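 active = mean inhibition over three repeats above a set limit taken from the earlier primary screen, cut at about 30% in these data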;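 note: inhibitor blocks binding of rhodamine activity probe so polarization falls; 0% = enzyme with DMSO and 100% = wells lacking PAFAH2 protein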
An asterisk follows results filed as active; x = no result shown.

SMILES	PAFAH2 inh	PAFAH1B3 inh	pPAFAH inh	NR3A LBD binder	PAFAH1B2 FP inh	UCH37 inh	PAFAH2 FP conf
CC(NC(=O)COC(=O)C1CC1C)c1ccccc1 (centres undefined)	33.3*	11.5	3.6	-0.2	-3.5	4.8	30.4*
O=[N+]([O-])c1cccc(C=NNc2nnc(-c3ccccc3)c(-c3ccccc3)n2)c1	x	x	x	x	x	3.3	x
COc1ccccc1CC(=O)Nc1cc(Cl)ccc1O	83.0*	3.8	3.1	-6.8	4.4	4.6	80.3*
N/C(CC1CC1(Cl)Cl)=N\OC(=O)c1ccccc1 (centres undefined)	83.0*	-4.2	3.3	-0.3	7.5	4.6	78.1*
Cc1nc(NC(=O)COC(=O)/C=C/c2ccco2)c(Cl)cc1Cl	35.0*	2.8	13.0	0.3	0.0	4.1	17.7
CCC(=O)Nc1cccc(-c2cn3ccccc3n2)c1	-4.6	-2.6	-3.4	-1.9	5.9	-20.5	x
Cc1cc(C=NNC(N)=S)c(C)n1-c1ccc(Cl)c(Cl)c1	x	x	x	x	x	-1.9	x
O=C(COC(=O)c1ccco1)NC1CCCc2ccccc21 (centres undefined)	39.3*	9.9	-2.2	3.8	1.1	4.7	15.0
O=C(NC(=S)Nc1cc(S(=O)(=O)N2CCOCC2)ccc1O)c1ccco1	43.9*	11.7	6.7	-0.7	4.1	6.3	31.7*
Cc1cc(C(=O)OCC(=O)Nc2cc(S(=O)(=O)N3CCOCC3)ccc2Cl)c(C)o1	35.3*	9.1	7.8	1.7	-0.4	1.8	30.7*
C(=Nn1cnnc1)c1cccnc1	x	x	x	x	x	-0.9	x
Cc1ccc(C=N/N=C2/NC(=O)C(CC(=O)Nc3ccccc3)S2)o1 (centres undefined)	x	x	x	x	x	5.5	x
CCOC(=O)NN=C(C)/C=C/c1ccccc1	x	x	x	x	x	8.6	x
O=C(Nc1ccc(Cl)cc1Cl)C1=Cc2ccccc2OC1	-2.0	-8.6	-3.0	1.5	0.4	2.4	x
N/C(Cc1ccc(Cl)cc1)=N\OC(=O)c1ccc2ccccc2c1	35.9*	-4.4	20.1	-20.8	1.5	1.3	30.3*
Cc1ccc([N+](=O)[O-])c(NC(=O)COC(=O)C2CC3CCCC(C2)C3=O)c1C (centres undefined)	34.2*	8.5	-0.5	-0.6	2.3	0.3	31.9*
Cc1cccn2cc(-c3ccc(Cl)cc3)nc12	-1.1	0.0	2.8	-364.2	-1.2	-10.2	x
Cc1ccc(C(=O)OCC(=O)c2ccccc2)cc1	37.5*	-5.3	7.6	18.8*	-4.4	3.8	24.2
COc1ccccc1CNC(=O)COC(=O)c1c[nH]c2ccccc12	33.4*	5.5	x	-0.6	0.5	4.8	17.7
CCc1ccc(/C=C(\C#N)C(=O)NC2CCS(=O)(=O)C2)cc1 (centres undefined)	-3.0	1.0	-1.2	0.4	2.9	2.5	x
COc1cc(/C=C2\C(=O)ON=C2c2ccccc2)cc(Br)c1O	59.1*	-6.5	2.9	-13.0	1.9	1.9	61.0*
CC(C)c1cc(C(=O)NN=Cc2ccco2)n[nH]1	x	x	x	x	x	2.4	x
CNc1nc(-c2ccccc2)nc(-c2ccc(OC)cc2)c1C#N	-2.5	2.1	-1.4	1.1	1.6	-16.3	x
O=C(COC(=O)c1ccc2c(c1)OCO2)Nc1ccccc1	84.2*	3.5	15.4	2.1	0.7	-0.9	81.4*
COc1cc(C(=O)OCC(=O)NCC2CCCCC2)ccc1OCC(C)C	67.5*	-2.2	15.1	0.3	2.1	3.3	60.6*
SMILES	PAFAH2 inh	PAFAH1B3 inh	pPAFAH inh	NR3A LBD binder	PAFAH1B2 FP inh	UCH37 inh	PAFAH2 FP conf
Cc1cccc(NC(=O)Cc2nc(-c3c[nH]c(C(=O)N4CCCC4)c3)cs2)c1	35.2*	0.0	x	-1.3	-2.5	3.7	12.1
CN(C(=O)COC(=O)c1ccc2c(c1)OCCO2)C1CCCCC1	68.9*	1.3	x	0.8	2.2	3.8	61.1*
CC(CC(=O)Nc1ccc(Cl)cc1C(F)(F)F)=NNC(=O)c1ccccn1	x	x	x	x	x	-1.0	x
O=C(COC(=O)/C=C/c1ccc(F)cc1)NC1CCCC1	79.4*	3.2	x	-0.9	2.6	-2.8	86.2*
Cc1cccc(C=Nn2c(-c3ccco3)n[nH]c2=S)c1	x	x	x	x	x	5.3	x
Nc1nc(-c2c[nH]c3ccccc23)cs1	-1.2	4.0	1.1	-2.8	7.7	1.6	x
O=C(COC(=O)CCC(NC(=O)OCc1ccccc1)C(=O)OCC(=O)Nc1ccccc1)Nc1ccccc1 (centres undefined)	69.7*	-7.6	2.8	-6.6	5.5	1.1	83.5*
O=C(COc1ccccc1-c1ccccc1)NN=Cc1ccccn1	x	x	x	x	x	3.2	x
O=C(COC(=O)c1cccc(-n2cnnn2)c1)Nc1c(Cl)cccc1C(F)(F)F	42.1*	-1.7	-5.2	-2.4	2.8	-0.6	21.6
O=C(CSc1n[nH]c(-c2ccncc2)n1)Nc1ccc(F)cc1	9.7	-1.8	1.3	-2.3	-0.2	1.4	x
CC(=NNc1nc(N2CCOCC2)nc(N2CCOCC2)n1)c1cccs1	x	x	x	x	x	6.9	x
CC(C)CCNC(=O)C(c1ccncc1)N(Cc1cccs1)C(=O)Cn1nnc(-c2ccc(F)cc2)n1 (centres undefined)	40.2*	1.5	7.5	-8.9	2.6	-0.3	13.3
CC(=O)Nc1cccc(-c2nc3ccccc3s2)c1	-4.4	5.2	-7.8	-13.9	5.8	-0.6	x
COc1ccc(Nc2ccc(OC)cc2)cc1	x	x	9.8	-16.4	x	4.4	x
Cc1cc(=O)oc2c1ccc1oc(/C(=N/O)c3ccccc3)c(C)c12	37.4*	-5.1	4.2	2.9	-1.5	x	28.9
O=C(NN=Cc1ccc(Br)s1)c1c[nH]c2ccccc12	x	x	x	x	x	6.1	x
CCc1ccc(NC(=O)c2noc3c2CCC3)cc1	30.6*	3.6	12.1	0.5	7.8	-0.3	10.0
CN(C)c1ccc(N/C(=N\S(=O)(=O)c2cccs2)c2ccccc2)cc1	57.1*	8.2	3.5	0.0	3.8	x	54.3*
CN(C)S(=O)(=O)c1ccc(C(=O)NCC(=O)NN=Cc2ccccc2Cl)cc1	x	x	x	x	x	1.4	x
Cc1ccccc1NC(=O)Cc1nc(-c2c[nH]c(C(=O)N3CCCC3)c2)cs1	40.4*	-0.6	22.5	-3.2	2.8	2.5	13.2
COc1cccc(C=Nn2c(C3CCCCC3)n[nH]c2=S)c1O	x	x	x	x	x	6.7	x
Cc1ccc(C(=O)COC(=O)c2ccc(Cl)c(N)c2)s1	32.1*	8.0	7.4	1.4	-2.0	2.1	22.3
O=C(NC1CCCCC1)C(c1ccncc1)N(C(=O)Cn1nnc(-c2cccs2)n1)C1CCCC1 (centres undefined)	61.7*	-4.0	6.4	-8.7	-1.4	0.3	53.8*
COc1ccc(C=NNC(=O)c2cc(OCC(F)(F)F)ccc2OCC(F)(F)F)cc1	x	x	x	x	x	3.0	x
O=C(O)c1cccc2c1C(=O)c1ccccc1C2=O	-12.0	-1.7	-5.1	0.2	-0.7	4.0	x
